# Experimental data published in article PMC3151333 (Cancer prevention research (Philadelphia, Pa.), 2011).
# Read-outs that look alike come from different tables or passages of the source.
# Tests used:
# [1] = Detection of protocatechuic acid O-glucuronide; format: in vivo, human
# Procedure, shortened: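 Donors rinsed vigorously with 15 ml augmented BRB rinse (10% final BRB) for 3 min. Saliva was collected at timed intervals, acidified with 5% final formic acid and stored at −80°C. Ion-trap LC-MS coupled to HPLC was tuned by infusing a synthetic PCAOG standard. The run used full scan, zoom scan and CID product-ion scan, and the 329.0>153.0 transition was monitored at 35% energy.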
# [2] = format: in vivo, human; settings: for saliva samples with cyanidin-3 sambubioside glucuronides detected: Rinse III; for glucuronide of the parent anthocyanin in saliva (selected ion chromatograms): five minute Rinse III saliva samples
# [3] = LC-MS/MS determination of protocatechuic acid; format: in vivo, human; settings: for donors whose saliva contained detectable PCA: final (240 minute) time point, 0.2 ng/ml detection limit
# [4] = format: in vivo, human
# [5] = tested on: β-glucosidase; format: biochemical, human; settings: 0.12% in PBS, 3 minute rinse
# [6] = cited from earlier work
# [7] = 240 minute time point following 10% BRB gel application; cited from earlier work
# [8] = tested on: rat liver microsomes; test: Incubation of cyanidin-3 sambubioside with rat liver microsomes; format: in vitro ADME; settings: similar retention time and tandem mass spectra as in saliva
# [9] = after ingestion of a 300 mg dose
compound,measurement,setting,value
protocatechuic acid O-glucuronide [PCAOG],PCAOG peaks in later time point saliva samples,"[1]; 30, 60, 120 and 240 min after Rinse III, either donor",did not reveal any peaks
same,donors with PCAOG peak detected in saliva,[1]; 5 min saliva sample after Rinse III,1 of the 2
cyanidin-3 sambubioside glucuronides,saliva samples with cyanidin-3 sambubioside glucuronides detected,[2]; 30 minute samples,3 of 6
same,saliva samples with cyanidin-3 sambubioside glucuronides detected,[2]; five minute time point samples,6 of the 6
same,cyanidin 3-sambubioside glucuronides in saliva,[2]; after the 30 minute post rinse samples,no cyanidin 3-sambubioside glucuronides were observed
"O=C(O)c1ccc(O)c(O)c1 [PCA, protocatechuic acid]",retention in saliva after rinsing,[3]; BRB rinses,up to 4 hours
same,donors whose saliva contained detectable PCA,[3]; Rinse I,2 of 10
same,donors whose saliva contained detectable PCA,[3]; Rinse II,2 of 10
same,donors whose saliva contained detectable PCA,[3]; Rinse III,6 of 10
Oc1cc(O)c2cc(O)c(-c3ccc(O)c(O)c3)[o+]c2c1 [cyanidin],time by which salivary cyanidin levels were undetectable,[4]; all samples from all rinses,≤ 60 min
same,aglycone cyanidin in early saliva samples,"[4]; up to 5 minute post rinse, all three rinse groups, all donors",detectable levels
[H]/N=C(\N/C(=N/[H])NCCCCCCNC(=N)NC(=N)Nc1ccc(Cl)cc1)Nc1ccc(Cl)cc1 [chlorhexidine gluconate],donors retaining appreciable functional β-glucosidase activity following rinsing,[5],10 of 11
same,decrease in β-glucosidase in saliva following rinsing (mean ± s.e.m),"[5]; saliva 15 minutes after rinsing, n=11, p<0.001",69.43% ±7.24
same,mean peak plasma levels,[6]; [9],0.206 µg/g
same,time of mean peak plasma levels,[6]; [9],30 min
same,absorption from the gastrointestinal tract,[6],poorly absorbed
same,fraction retained in the oral cavity following rinsing,[6],~30%
same,persistence in human saliva after rinsing,[6],at least 12 hours
same,"retention by local adsorption, then slowly released over time",[6],approximately 30%
C[C@@H]1O[C@@H](OC[C@H]2O[C@@H](Oc3cc4c(O)cc(O)cc4[o+]c3-c3ccc(O)c(O)c3)[C@H](O)[C@@H](O)[C@@H]2O)[C@H](O)[C@H](O)[C@H]1O [cyanidin 3-rutinoside],glucuronide of the parent anthocyanin in saliva (selected ion chromatograms),[2],did not reveal any novel peaks
same,"donors retaining any salivary anthocyanins, including rutinoside",[7],3 out of 5
same,donors showing detectable rutinoside in saliva,[4]; in vivo,10 out of 10
same,rutinoside levels in saliva (mean ± S.D.),[4]; in vivo,2287.12 ± 489.55 µg/mL
same,"salivary BRB anthocyanin level, Rinse I relative to Rinse III",[4]; in vivo,significantly higher
OC[C@H]1O[C@@H](Oc2cc3c(O)cc(O)cc3[o+]c2-c2ccc(O)c(O)c2)[C@H](O[C@@H]2OC[C@@H](O)[C@H](O)[C@H]2O)[C@@H](O)[C@@H]1O.[Cl-] [cyanidin 3-sambubioside],metabolite formation on incubation with rat liver microsomes,[8],generated cyanidin-3 sambubioside glucuronides
same,"salivary BRB anthocyanin level, Rinse I relative to Rinse III",[4]; in vivo,significantly higher
OC[C@H]1O[C@@H](Oc2cc3c(O)cc(O)cc3[o+]c2-c2ccc(O)c(O)c2)[C@H](O)[C@@H](O)[C@@H]1O [cyanidin 3-glucoside],glucuronide of the parent anthocyanin in saliva (selected ion chromatograms),[2],did not reveal any novel peaks
same,"salivary BRB anthocyanin level, Rinse I relative to Rinse III",[4]; in vivo,significantly higher
same,"salivary anthocyanin level, Rinse II relative to Rinse I",[4]; in vivo,significantly lower
